≈ marks a conversion by molar mass, not a printed value. Calls of active or inactive are those of the source. No cut-off for these calls is given here.

Assay type in all cases: functional
The subject of test [1] is Radical scavenging activity. In words: Antioxidant activity assessed as DPPH free radical scavenging activity at 50 ug/ml after 30 mins by spectrophotometric analysis relative to control. A digest of the protocol:
(§1)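 Compounds in methanol at […] were mixed with 0.004% (w/v) methanolic DPPH. After 30 min at room temperature, absorbance was read at 517 nm against a blank. Percent inhibition was calculated from control (all reagents minus compound) and sample absorbances. Run in triplicate.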
In general terms: The DPPH test is a chemical assay of radical scavenging.

Test [2] deals with Radical scavenging activity. In words: Antioxidant activity assessed as DPPH free radical scavenging activity at 75 ug/ml after 30 mins by spectrophotometric analysis relative to control. The method in brief:
as §1

The subject of test [3] is Radical scavenging activity. In words: Antioxidant activity assessed as DPPH free radical scavenging activity at 100 ug/ml after 30 mins by spectrophotometric analysis relative to control. A digest of the protocol:
as §1

Test [4] has as its system Radical scavenging activity. The test is described as follows: Antioxidant activity assessed as DPPH free radical scavenging activity after 30 mins by spectrophotometric analysis. A digest of the protocol: as §1
The nature of test [5]: Antioxidant activity assessed as nitric oxide scavenging activity at 50 ug/ml after 150 mins by Griess method relative to control. A digest of the protocol:
(§2)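 NO was generated from sodium nitroprusside (10 mM) in phosphate buffer saline (0.2 M, pH 7.4). Compounds were added at […] and incubated 150 min at 25 °C. Percent scavenging was calculated from control (all reagents minus compound) and sample absorbances. Run in triplicate.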
For orientation: Nitrite, measured by Griess reagent, commonly stands in for NO production.

Test [6] can be described thus: Antioxidant activity assessed as nitric oxide scavenging activity at 75 ug/ml after 150 mins by Griess method relative to control. A digest of the protocol: as §2
Test [7] is described as follows: Antioxidant activity assessed as nitric oxide scavenging activity at 100 ug/ml after 150 mins by Griess method relative to control. A digest of the protocol: as §2
A short description of test [8]: Antioxidant activity assessed as hydrogen peroxide scavenging activity at 50 ug/ml relative to control.
The nature of test [9]: Antioxidant activity assessed as hydrogen peroxide scavenging activity at 75 ug/ml relative to control.
Test [10] is described as follows: Antioxidant activity assessed as hydrogen peroxide scavenging activity at 100 ug/ml relative to control.

In the case of `COc1ccc(C2=NN(c3ccccc3)C(c3ccc(C)cc3)C2S(=O)(=O)CC2=NCCO2)cc1` (stereo not given), the inhibition in test [1] was determined as 64.4%; in test [2] it was 70.2%; in test [3], 73.8%. Moreover, the concentration for half-maximal inhibition (IC50) in test [4] was 67.74 µg/mL (≈ 138 µM). The Activity in [5] is 59.1%; in test [6], 64.9%; in [7], 70.5%; in [8] it was 62.5%; in [9] it was 64.3%; in test [10], 67.7%.
Regarding `COc1ccc(-c2noc(-c3ccc(C)cc3)c2S(=O)(=O)CC2=NCCS2)cc1`, the inhibition entry in test [1], in test [2] and in [3] was “inactive” in each case. Moreover, the IC50 result in [4] is listed as “Not Active”. Also, the result in test [5], in test [6], in test [7], in test [8], in test [9] and in [10] was inactive.
As for `O=C1O[C@H]([C@@H](O)CO)C(O)=C1O` [ASCORBIC ACID], the values for the inhibition in test [1], in test [2] and in test [3] were 77.2%, 81% and 83.8%, respectively. The IC50 in [4] is 59.65 µg/mL (≈ 339 µM). For the same compound, the Activity in test [5] was determined as 78.2%; in test [6], 81.5%; in [7], 82.8%; in test [8], 77.7%; in [9], 79.3%; in test [10], 83.2%.
Take `O=S(=O)(CC1=NCCS1)C1=NNCC1c1ccc(Cl)cc1` (stereo not given): the inhibition entry in [1], in test [2] and in test [3] was “inactive” throughout. Also, the IC50 entry in test [4] is listed as “Not Active”. For the same compound, the result in test [5], in test [6], in test [7], in test [8], in test [9] and in test [10] was inactive.
For `O=S(=O)(CC1=NCCS1)C1=NNCC1c1ccccc1` (stereo not given), the inhibition result in test [1], in test [2] and in [3] was “inactive” each time. Also, the IC50 entry in [4] is reported as “Not Active”. The result in test [5], in [6], in test [7], in [8], in [9] and in [10] was inactive.
Take `O=S(=O)(CC1=NCCS1)C1C(c2ccc(Cl)cc2)=NOC1c1ccc(Cl)cc1` (stereo not given): the inhibition result in [1], in test [2] and in [3] was “inactive” throughout. Moreover, in test [4], the IC50 result was “Not Active”. Further, the result in [5], in test [6], in test [7], in test [8], in test [9] and in test [10] was inactive.
As for `O=S(=O)(CC1=NCCO1)C1=NNCC1c1ccccc1` (stereo not given), the inhibition entry in [1], in test [2] and in test [3] was “inactive” in each case. In [4], the IC50 result is on record as “Not Active”. For the same compound, the result in test [5], in test [6], in test [7], in test [8], in test [9] and in [10] was inactive.
As to `O=S(=O)(CC1=NCCS1)C1C(c2ccc(Cl)cc2)=NN(c2ccccc2)C1c1ccc(Cl)cc1` (stereo not given), the inhibition result in [1], in test [2] and in test [3] was “inactive” in each case. Also, the IC50 entry in test [4] is given as “Not Active”. Further, the outcome in [5], in test [6], in test [7], in test [8], in test [9] and in test [10] was inactive.
For the compound `O=S(=O)(CC1=NCCO1)c1n[nH]cc1-c1ccc(Cl)cc1`, the inhibition result in test [1], in test [2] and in test [3] was “inactive” throughout. For the same compound, the IC50 result in test [4] was “Not Active”. The result in [5], in test [6], in test [7], in test [8], in test [9] and in test [10] was inactive.
As for `COc1ccc(-c2noc(-c3ccc(C)cc3)c2S(=O)(=O)CC2=NCCO2)cc1`, the inhibition in test [1] stood at 72.9%; in test [2] it was 75.8%; in [3] it was 79.7%. Moreover, the IC50 in test [4] was 62.76 µg/mL (≈ 152 µM). Also, the Activity in test [5] was 68.8%; in [6] it was 73%; in [7], 76.2%; in test [8], 70%; in test [9], 72%; in [10], 77.1%.
Consider `O=S(=O)(CC1=NCCO1)c1c(-c2ccc(Cl)cc2)nn(-c2ccccc2)c1-c1ccc(Cl)cc1`, for which the inhibition entry in test [1], in test [2] and in test [3] was “inactive” in each case. In addition, in test [4], the IC50 result is recorded as “Not Active”. Further, the outcome in test [5], in [6], in test [7], in test [8], in [9] and in [10] was inactive.
Regarding `O=S(=O)(CC1=NCCS1)c1c(-c2ccccc2)nn(-c2ccccc2)c1-c1ccccc1`, the inhibition result in test [1], in [2] and in test [3] was “inactive” throughout. Also, the IC50 entry in [4] was “Not Active”. The outcome in test [5], in [6], in [7], in [8], in test [9] and in [10] was inactive.
Turning to `Cc1ccc(C2CNN=C2S(=O)(=O)CC2=NCCO2)cc1` (stereo not given), the values for the inhibition in [1], in [2] and in test [3] were 38.7%, 43.6% and 49.8%, respectively. Further, the IC50 in test [4] amounted to 100.44 µg/mL (≈ 327 µM). The Activity in test [5] came out at 45.9%; in test [6], 49.7%; in [7], 51.4%; in test [8], 41.3%; in test [9] it was 42.1%; in test [10], 46.8%.
With `O=S(=O)(CC1=NCCS1)C1C(c2ccccc2)=NOC1c1ccccc1` (stereo not given), the inhibition entry in test [1], in test [2] and in test [3] was “inactive” each time. The IC50 entry in [4] is listed as “Not Active”. For the same compound, the result in test [5], in test [6], in test [7], in test [8], in test [9] and in test [10] was inactive.
Regarding `O=S(=O)(CC1=NCCO1)C1C(c2ccc(Cl)cc2)=NN(c2ccccc2)C1c1ccc(Cl)cc1` (stereo not given), the inhibition entry in test [1], in test [2] and in [3] was “inactive” each time. The IC50 entry in test [4] was “Not Active”. The result in test [5], in [6], in test [7], in test [8], in test [9] and in test [10] was inactive.
For `Cc1ccc(-c2c[nH]nc2S(=O)(=O)CC2=NCCS2)cc1`, the inhibition result in test [1], in test [2] and in [3] was “inactive” each time. In test [4], the IC50 result is on record as “Not Active”. The outcome in [5], in test [6], in [7], in test [8], in test [9] and in [10] was inactive.
As to `O=S(=O)(CC1=NCCS1)c1n[nH]cc1-c1ccc(Cl)cc1`, the inhibition result in [1], in [2] and in test [3] was “inactive” each time. Moreover, in test [4], the IC50 entry is listed as “Not Active”. Besides, the result in test [5], in [6], in test [7], in test [8], in test [9] and in [10] was inactive.

The inhibition is the share of the control response that was lost under treatment. What is called IC50 is the concentration that gives 50% inhibition.

These data come from ChEMBL document CHEMBL1828624, “Synthesis and antioxidant activity of oxazolyl/thiazolylsulfonylmethyl pyrazoles and isoxazoles” (Eur J Med Chem, 2011).
